Experimental data taken from ChEMBL document CHEMBL3046604, “Synthesis and fungistatic activity of new groups of 2,4-dihydroxythiobenzoyl derivatives against phytopathogenic fungi” (J Agric Food Chem, 2003).
Activity calls are given as the source filed them. The calls are words filed in the database; no cut-off is given here.

Legend:
Blumeria graminis [1] = assay: Fungistatic activity against Blumeria graminis infested wheat seedling assessed as inhibition of fungal infection at 500 ug/ml applied as spray after 7 to 14 days under green house conditions relative to control; type: functional
Summary of the method: (§1)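 Greenhouse test on healthy wheat seedlings with Erysiphe graminis. At the well-developed first-leaf stage, plants were sprayed with compound solution at 1000 or 500 µg/mL, 10 mL of solution per treatment, with three repeats in 9 cm paraffin cups.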

Blumeria graminis [2] = assay: Fungistatic activity against Blumeria graminis infested wheat seedling assessed as inhibition of fungal infection at 1000 ug/ml applied as spray after 7 to 14 days under green house conditions relative to control; type: functional; summary of the method: as §1
Phytophthora cactorum [3] = assay: Fungistatic activity against Phytophthora cactorum assessed as mycelial growth inhibition at 20 ug/ml after 4 to 8 days relative to control; type: functional; settings: read-out: GI
Summary of the method: (§2)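 Compound solutions or suspensions were diluted into PDA agar to final 200 or 20 µg/mL and poured into Petri dishes. Once the agar set, mycelium-covered agar disks of the fungus were placed at three sites on the surface. Linear colony growth was measured after 4-8 days, depending on the culture. Inhibition J = [(C − T)/C] × 100 versus untreated control, reported on a four-degree scale.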

Phytophthora cactorum [4] = assay: Fungistatic activity against Phytophthora cactorum assessed as mycelial growth inhibition at 200 ug/ml after 4 to 8 days relative to control; type: functional; settings: read-out: GI; summary of the method: as §2
Fusarium culmorum [5] = assay: Fungistatic activity against Fusarium culmorum assessed as mycelial growth inhibition at 20 ug/ml after 4 to 8 days relative to control; type: functional; settings: read-out: GI; summary of the method: as §2
Fusarium culmorum [6] = assay: Fungistatic activity against Fusarium culmorum assessed as mycelial growth inhibition at 200 ug/ml after 4 to 8 days relative to control; type: functional; settings: read-out: GI; summary of the method: as §2
Rhizoctonia solani [7] = assay: Fungistatic activity against Rhizoctonia solani assessed as mycelial growth inhibition at 20 ug/ml after 4 to 8 days relative to control; type: functional; settings: read-out: GI; summary of the method: as §2
Rhizoctonia solani [8] = assay: Fungistatic activity against Rhizoctonia solani assessed as mycelial growth inhibition at 200 ug/ml after 4 to 8 days relative to control; type: functional; settings: read-out: GI; summary of the method: as §2
Botrytis cinerea [9] = assay: Fungistatic activity against Botryotinia fuckeliana assessed as mycelial growth inhibition at 20 ug/ml after 4 to 8 days relative to control; type: functional; settings: for inhibition of growth at 20 µg/mL: read-out: GI; summary of the method: as §2
Alternaria alternata [10] = assay: Fungistatic activity against Alternaria alternata assessed as mycelial growth inhibition at 20 ug/ml after 4 to 8 days relative to control; type: functional; settings: for inhibition of growth at 20 µg/mL: read-out: GI; summary of the method: as §2
Botrytis cinerea [11] = assay: Fungistatic activity against Botryotinia fuckeliana assessed as mycelial growth inhibition at 200 ug/ml after 4 to 8 days relative to control; type: functional; settings: for inhibition of growth at 200 µg/mL: read-out: GI; summary of the method: as §2
[12] = Lipophilicity, log K of the compound in methanol-water mixture by HPLC; type: physicochemical
Summary of the method: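 Reversed-phase HPLC on a Hypersil BDS C18 column (5 µm, 150 × 4.6 mm) with UV detection at 320 nm. Samples were dissolved in methanol. Mobile phase was methanol at varying volume fractions in 10 mM acetate buffer pH 4, run at 1 mL/min and room temperature. Dead time was taken from injection of acetone dissolved in water.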

Alternaria alternata [13] = assay: Fungistatic activity against Alternaria alternata assessed as mycelial growth inhibition at 200 ug/ml after 4 to 8 days relative to control; type: functional; settings: for inhibition of growth at 200 µg/mL: read-out: GI; summary of the method: as §2

| Compound | inhibition at 500 µg/mL (Blumeria graminis [1]) [%] | inhibition at 1000 µg/mL (Blumeria graminis [2]) [%] | inhibition of growth at 20 µg/mL (Phytophthora cactorum [3]) [%] | inhibition of growth at 200 µg/mL (Phytophthora cactorum [4]) [%] | inhibition of growth at 20 µg/mL (Fusarium culmorum [5]) [%] | inhibition of growth at 200 µg/mL (Fusarium culmorum [6]) [%] | inhibition of growth at 20 µg/mL (Rhizoctonia solani [7]) [%] | inhibition of growth at 200 µg/mL (Rhizoctonia solani [8]) [%] | inhibition of growth at 20 µg/mL (Botrytis cinerea [9]) [%] | inhibition of growth at 20 µg/mL (Alternaria alternata [10]) [%] | inhibition of growth at 200 µg/mL (Botrytis cinerea [11]) [%] | log K [12] | inhibition of growth at 200 µg/mL (Alternaria alternata [13]) [%] | growth inhibition (GI) (Botrytis cinerea [9]) | growth inhibition (GI) (Alternaria alternata [10]) | growth inhibition (GI) (Botrytis cinerea [11]) | growth inhibition (GI) (Alternaria alternata [13]) |
| --- | --- | --- | --- | --- | --- | --- | --- | --- | --- | --- | --- | --- | --- | --- | --- | --- | --- |
| Oc1ccc(C(=S)Nc2ccccc2Sc2ccc(Cl)cc2)c(O)c1 | 0 | 0 | 0 | 0 | 0 | 21 | 0 | 21 | 0 | 0 | 0 | 0.446 | 41 | – | – | – | – |
| Oc1ccc(C(=S)n2nnc3cc(Cl)ccc32)c(O)c1 | 0 | 21 | 21 | 81 | 0 | 81 | 21 | 81 | 21 | 0 | 81 | 0.936 | 81 | – | – | – | – |
| CC(C)(C)c1cc(NC(=S)c2ccc(O)cc2O)no1 | 0 | 21 | 0 | 61 | 21 | 61 | 0 | 41 | 0 | 21 | 41 | -0.302 | 61 | – | – | – | – |
| Oc1ccc(C(=S)Nc2ccc(OCc3ccccc3)cc2)c(O)c1 | 0 | 21 | 0 | 41 | 0 | 21 | 0 | 41 | 21 | 0 | 61 | 0.423 | 61 | – | – | – | – |
| Oc1ccc(C(=S)Nc2ccc(Oc3ccccc3)cc2)c(O)c1 | 0 | 0 | 0 | 21 | 0 | 0 | 0 | 21 | 0 | 0 | 0 | 1.305 | 41 | – | – | – | – |
| Oc1ccc(C(=S)NC(=S)c2cccnc2)c(O)c1 | 0 | 21 | 0 | 81 | 0 | 81 | 0 | 61 | 0 | 0 | 81 | 0.751 | 61 | – | – | – | – |
| Oc1ccc(C(=S)NC2=NN(c3ccccc3)CC2)c(O)c1 | – | – | – | – | – | – | – | – | – | – | – | 0.643 | – | – | – | – | – |
| CCOC(=O)Cc1csc(NC(=S)c2ccc(O)cc2O)n1 | 0 | 21 | 0 | 41 | 0 | 0 | 0 | 0 | 0 | 0 | 0 | 0.048 | 21 | – | – | – | – |
| COC(=O)Nc1nc2ccccc2[nH]1 [CARBENDAZIM] | – | – | 81 | 81 | 81 | 81 | 81 | 81 | – | – | – | – | – | inactive | inactive | inactive | inactive |
| N#CCc1nn(-c2ccccc2)c(NC(=S)c2ccc(O)cc2O)c1C#N | 0 | 21 | 0 | 61 | 0 | 0 | 0 | 21 | 0 | 0 | 21 | 0.373 | 41 | – | – | – | – |
| O=C(NNC(=S)c1ccc(O)cc1O)c1ccncc1 | – | – | – | – | – | – | – | – | – | – | – | -0.21 | – | – | – | – | – |
